Assay results: article PMC6712212 (Drug Design, Development and Therapy, 2019)

System: NSCLC-H292 cells
Assay: Flow cytometry cell cycle analysis
Type: cell-based, human
Outline: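 Cells were grown in six-well plates and treated 48 hrs, then harvested and centrifuged 5 mins. They were resuspended in precooled PBS, centrifuged again, and fixed in 70% ethanol overnight at 4°C. After a PBS rinse, cells were stained with propidium iodide. Red fluorescence of 1×10^5 cells was measured by flow cytometry with 488 nm excitation.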

Structure (SMILES): O[C@@H](CS)[C@@H](O)CS [DTT]
- Cell cycle effect (in words): cells were blocked in G0/G1phase
